Results as given in ChEMBL document CHEMBL3351585, “Design, synthesis and biological evaluation of novel peptides with anti-cancer and drug resistance-reversing activities” (Eur J Med Chem, 2015).
Activity calls are given as the source filed them. The calls are words filed in the database; no cut-off is given here.

Legend:
[1] = Cytotoxicity against human GES-1 cells after 48 hrs by MTT assay; type: cell-based; settings: GES1, 48 h
How it was run: (§1)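 Cells grown in RPMI1640 with 10% heat-inactivated FBS and 1% penicillin-streptomycin at 37 °C, 5% CO2. Log-phase cells were seeded at 5 × 10^3/well 24 h before treatment, exposed to a range of peptide concentrations for 48 h, then given MTT for 4 h. Formazan was dissolved in DMSO and A490 read. Survival was computed relative to untreated wells, and IC50 taken from the survival curve.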

[2] = Retention time of the compound by UPLC method; type: physicochemical
[3] = Toxicity in rabbit erythrocytes assessed as induction of hemolysis at 160 uM incubated for 1 hr by microplate reader assay; type: cell-based, Oryctolagus cuniculus; settings: erythrocyte
How it was run: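 Rabbit red blood cells in PBS were mixed 1:1 by volume with peptide solution and incubated 1 h at 37 °C, then spun at 1000 g for 5 min. Hemoglobin in the supernatant was read at 540 nm. PBS defined 0% hemolysis and 0.1% Triton X-100 defined 100%.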

K562 = assay: Anticancer activity against human K562 cells after 48 hrs by MTT assay; type: functional, cell-based; settings: K562, 48 h; how it was run: as §1
MCF7 [4] = assay: Anticancer activity against human MCF7 cells after 48 hrs by MTT assay; type: functional, cell-based; settings: MCF7, 48 h; how it was run: as §1
MCF7 [5] = assay: Induction of cytochrome c release in cytoplasm of human MCF7 cells at 5 uM incubated for 2 hrs by ELISA method (reference value: 44.1 +/- 2.7 ng); type: functional
MCF7 [6] = assay: Antimigratory activity in human MCF7 cells assessed as inhibition of cell migration at 0.5 uM incubated for 48 hrs by transwell migration assay; type: functional, cell-based
How it was run: (§2)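 Transwell chambers with a porous membrane separating upper and lower compartments. 4 × 10^4 MCF-7 cells were placed in the upper chamber in peptide-containing medium and incubated 48 h. Cells that reached the lower membrane surface were counted.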

[7] = Increase in adriamycin uptake in human MCF7/ADR cells at 0.5 uM after 2.5 hrs by fluorescence spectrophotometry; type: ADME, cell-based; settings: nci/adr-res
How it was run: (§3)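 2 × 10^5 MCF-7/ADM or K562/ADM cells were co-incubated 2.5 h with ADM plus peptide, or with verapamil as comparator. After washing in cold PBS, cells were lysed in 0.75 M HCl/0.2% Triton X-100 in isopropanol. Lysate ADM fluorescence was measured by spectrofluorometry at ex 460/em 610 nm.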

MCF7 [8] = assay: Induction of mitochondrial membrane potential depolarization in human MCF7 cells at 5 uM incubated for 2 hrs by JC1 staining; type: functional, cell-based
How it was run: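 MCF-7 cells plated at 1 × 10^5 per well, grown 24 h, then exposed to peptide for 2 h. Mitochondrial membrane potential was assessed with a JC-1 mitochondrial membrane potential kit. Green (monomer) and red (J-aggregate) fluorescence were imaged, with merged orange taken as normal potential.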

MCF7 [9] = assay: Induction of cytochrome c release in human MCF7 cells at 5 uM incubated for 2 hrs by ELISA method (reference value: 364.2 +/- 20.5 ng); type: functional
[10] = Anticancer activity against human K562/ADR cells after 48 hrs by MTT assay; type: functional, cell-based; how it was run: as §1
MCF7 [11] = assay: Induction of cytochrome c release in mitochondria of human MCF7 cells at 5 uM incubated for 2 hrs by ELISA method (reference value: 347.8 +/- 14.5 ng); type: functional
MCF7 [12] = assay: Antimigratory activity in human MCF7 cells assessed as inhibition of cell migration at 0.5 uM incubated for 48 hrs by wound healing assay; type: functional, cell-based
How it was run: (§4)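 MCF-7 cells were seeded at 2 × 10^5/well and grown 24 h to 90% confluence. A cell-free gap was scratched, and cells migrated in serum-free medium with peptide for 48 h. Wound closure was photographed at 0 h and 48 h.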

K562/Adr [13] = assay: Potentiation of adriamycin-induced cytotoxicity against human K562/ADR cells at 0.5 uM after 48 hrs by MTT assay; type: functional, cell-based
How it was run: (§5)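 ADM-resistant MCF-7/ADM or K562/ADM cells, grown in RPMI1640 with 10% FBS at 37 °C and 5% CO2, were seeded at 1 × 10^4 per well and held 24 h. Fixed peptide was added, followed by graded ADM concentrations, for 48 h. MTT was then given for 4 h at 37 °C, formazan dissolved in DMSO and absorbance read at 570 nm. Verapamil served as positive control.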

[14] = Increase in adriamycin uptake in human K562/ADR cells at 0.5 uM after 2.5 hrs by fluorescence microscopy; type: ADME, cell-based
How it was run: (§6)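 2 × 10^5 MCF-7/ADM or K562/ADM cells were co-incubated 2.5 h with ADM plus peptide, or with verapamil as comparator. Cells were washed with cold PBS and ADM fluorescence was imaged by fluorescence microscopy.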

MCF7 [15] = assay: Induction of cell membrane morphology changes in human MCF7 cells at 5 uM incubated for 30 mins by scanning electron microscopy; type: functional, cell-based
How it was run: (§7)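 MCF-7 cells were grown 24 h on coverslips at 1 × 10^5/well and exposed to peptide for 30 min. Cells were gently PBS-washed, fixed in 2.5% glutaraldehyde, and examined by scanning electron microscopy.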

MCF7 [16] = assay: Induction of cytochrome c release in extracellular region of human MCF7 cells at 5 uM incubated for 2 hrs by ELISA method (reference value: 15.7 +/- 0.77 ng); type: functional
[17] = Anticancer activity against human MCF7/ADR cells after 48 hrs by MTT assay; type: functional, cell-based; settings: NCI/ADR-RES; how it was run: as §1
[18] = Drug uptake in cytosol of human MCF7 cells at 5 uM incubated for 5 mins or 30 mins by fluorescein isothiocyanate labeling based fluorescence microscopy; type: ADME, cell-based
How it was run: (§8)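 MCF-7 cells were plated at 1 × 10^5/well and grown 24 h, then exposed to FITC-labeled peptides for 5 min or 30 min. Cells were washed three times with cold PBS, and intracellular fluorescence was imaged by fluorescence microscopy.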

[19] = Increase in adriamycin uptake in human K562/ADR cells at 0.5 uM after 2.5 hrs by fluorescence spectrophotometry; type: ADME, cell-based; how it was run: as §3
NCI/ADR-RES [20] = assay: Potentiation of adriamycin-induced cytotoxicity against human MCF7/ADR cells at 0.5 uM after 48 hrs by MTT assay; type: functional, cell-based; how it was run: as §5
[21] = Increase in adriamycin uptake in human MCF7/ADR cells at 0.5 uM after 2.5 hrs by fluorescence microscopy; type: ADME, cell-based; settings: nci/adr-res; how it was run: as §6
MCF7 [22] = assay: Induction of cell membrane alteration in human MCF7 cells at 5 uM incubated for 30 mins by acridine orange/ethidium bromide double staining method; type: functional, cell-based
How it was run: (§9)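 MCF-7 cells were plated at 1 × 10^5/well and grown 24 h, then given peptide for 30 min. Cells were washed twice with PBS and stained 10 min in the dark with cold PBS containing acridine orange and ethidium bromide. Excess dye was washed off, then cells were imaged by fluorescence microscopy. Red EB staining marks membrane-compromised cells.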

MCF7 [23] = assay: Induction of cytochrome c release in cytoplasm of human MCF7 cells at 20 uM incubated for 2 hrs by ELISA method (reference value: 44.1 +/- 2.7 ng); type: functional
MCF7 [24] = assay: Induction of cytochrome c release in mitochondria of human MCF7 cells at 20 uM incubated for 2 hrs by ELISA method (reference value: 347.8 +/- 14.5 ng); type: functional
[25] = Increase in adriamycin uptake in human MCF7/ADR cells at 5 uM after 2.5 hrs by fluorescence microscopy; type: ADME, cell-based; settings: nci/adr-res; how it was run: as §6
[26] = Drug uptake in cytosol of human MCF7 cells at 20 uM incubated for 5 mins or 30 mins by fluorescein isothiocyanate labeling based fluorescence microscopy; type: ADME, cell-based; how it was run: as §8
MCF7 [27] = assay: Induction of cell membrane morphology changes in human MCF7 cells at 20 uM incubated for 30 mins by scanning electron microscopy; type: functional, cell-based; how it was run: as §7
MCF7 [28] = assay: Induction of mitochondrial membrane potential depolarization in human MCF7 cells at 20 uM incubated for 2 hrs by JC1 staining; type: functional, cell-based
How it was run: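 MCF-7 cells were plated at 1 × 10^5/well, grown 24 h, and treated with peptide for 2 h. Mitochondrial membrane potential was assessed with a JC-1 kit by imaging red and green fluorescence.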

[29] = Increase in adriamycin uptake in human MCF7/ADR cells at 5 uM after 2.5 hrs by fluorescence spectrophotometry; type: ADME, cell-based; settings: nci/adr-res; how it was run: as §3
MCF7 [30] = assay: Induction of cytochrome c release in human MCF7 cells at 5 to 20 uM incubated for 2 hrs by ELISA method
[31] = Increase in adriamycin uptake in human K562/ADR cells at 5 uM after 2.5 hrs by fluorescence microscopy; type: ADME, cell-based; how it was run: as §6
MCF7 [32] = assay: Antimigratory activity in human MCF7 cells assessed as inhibition of cell migration at 5 uM incubated for 48 hrs by transwell migration assay; type: functional, cell-based; how it was run: as §2
MCF7 [33] = assay: Antimigratory activity in human MCF7 cells assessed as inhibition of cell migration at 5 uM incubated for 48 hrs by wound healing assay; type: functional, cell-based; how it was run: as §4
[34] = Increase in adriamycin uptake in human K562/ADR cells at 5 uM after 2.5 hrs by fluorescence spectrophotometry; type: ADME, cell-based; how it was run: as §3
K562/Adr [35] = assay: Potentiation of adriamycin-induced cytotoxicity against human K562/ADR cells at 5 uM after 48 hrs by MTT assay; type: functional, cell-based; how it was run: as §5
MCF7 [36] = assay: Induction of cell membrane alteration in human MCF7 cells at 20 uM incubated for 30 mins by acridine orange/ethidium bromide double staining method; type: functional, cell-based; how it was run: as §9
MCF7 [37] = assay: Induction of cytochrome c release in extracellular region of human MCF7 cells at 20 uM incubated for 2 hrs by ELISA method (reference value: 15.7 +/- 0.77 ng); type: functional
NCI/ADR-RES [38] = assay: Potentiation of adriamycin-induced cytotoxicity against human MCF7/ADR cells at 5 uM after 48 hrs by MTT assay; type: functional, cell-based; how it was run: as §5
MCF7 [39] = assay: Induction of cytochrome c release in human MCF7 cells at 20 uM incubated for 2 hrs by ELISA method (reference value: 364.2 +/- 20.5 ng); type: functional

Substance: H-VKRFKKFFRKLKKHV-NH2
- IC50 [1]: 105 µM
- Retention_time [2]: 3.28 min
- Activity [3]: Non-toxic
- IC50 (K562): 10.5 µM
- IC50 (MCF7 [4]): 5 µM

Substance: H-VKRFKKFFRKLKKLV-NH2
- Activity (MCF7 [5]): 59.9 ng
- IC50 [1]: 77.6 µM
- inhibition (MCF7 [6]): Active
- Retention_time [2]: 3.84 min
- Activity [3]: Non-toxic
- Activity [7]: Active
- IC50 (K562): 1.1 µM
- Activity (MCF7 [8]): Active
- Activity (MCF7 [9]): 354.8 ng
- IC50 [10]: 3.3 µM
- Activity (MCF7 [11]): 303.8 ng
- inhibition (MCF7 [12]): Active
- Activity (K562/Adr [13]): Active
- Activity [14]: Active
- Activity (MCF7 [15]): Active
- Activity (MCF7 [16]): 14.9 ng
- IC50 [17]: 4.4 µM
- Drug uptake [18]: Active
- IC50 (MCF7 [4]): 3.6 µM
- Activity [19]: Active
- Activity (NCI/ADR-RES [20]): Active
- Activity [21]: Active
- Activity (MCF7 [22]): Active

Substance: H-VKRFKKFFRKLKKQV-NH2
- IC50 [1]: 102 µM
- Retention_time [2]: 3.31 min
- Activity [3]: Non-toxic
- IC50 (K562): 16.2 µM
- IC50 (MCF7 [4]): 14.5 µM

Substance: H-VKRFKKFFRKLKKRV-NH2
- IC50 [1]: 93.3 µM
- Retention_time [2]: 3.13 min
- Activity [3]: Non-toxic
- IC50 (K562): 8.7 µM
- IC50 (MCF7 [4]): 5.5 µM

Substance: H-VKRFKKFFRKLKKSV-NH2
- IC50 [1]: 102 µM
- Activity (MCF7 [23]): 60.3 ng
- Retention_time [2]: 3.38 min
- Activity (MCF7 [24]): 301.4 ng
- Activity [25]: Active
- Drug uptake [26]: Active
- Activity (MCF7 [27]): Active
- Activity [3]: Non-toxic
- Activity (MCF7 [28]): Active
- Activity [29]: Active
- Activity (MCF7 [30]): Dose-dependent effect
- IC50 (K562): 26.9 µM
- Activity [31]: Active
- IC50 [10]: 31.6 µM
- inhibition (MCF7 [32]): Active
- inhibition (MCF7 [33]): Active
- Activity [34]: Active
- IC50 [17]: 24.1 µM
- Activity (K562/Adr [35]): Active
- IC50 (MCF7 [4]): 21.9 µM
- Activity (MCF7 [36]): Active
- Activity (MCF7 [37]): 14.7 ng
- Activity (NCI/ADR-RES [38]): Active
- Activity (MCF7 [39]): 353.4 ng

Substance: H-VKRFKKFFRKLKKTV-NH2
- IC50 [1]: 110 µM
- Retention_time [2]: 3.44 min
- Activity [3]: Non-toxic
- IC50 (K562): 17 µM
- IC50 (MCF7 [4]): 19.1 µM

Substance: H-VKRFKKFFRKLKKVV-NH2
- IC50 [1]: 64.6 µM
- Retention_time [2]: 3.69 min
- Activity [3]: Non-toxic
- IC50 (K562): 5 µM
- IC50 (MCF7 [4]): 4.9 µM
